# Source: PubChem BioAssay AID1747 (Sanford-Burnham Center for Chemical Genomics, 2009)
# System: MDA-MB-435 + TRAIL, ATPlite cytotoxicity, 24 h
# Experiment: potentiation of TRAIL cytotoxicity in resistant cells, confirmation, cell-based, MDA-MB-435, ATPlite luminescence, 24 h (AID 1747)
# Conditions: stronger effect = higher value; for cytotoxicity: compound alone, no TRAIL
# Summary of the method: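 System – TRAIL-resistant human MDA-MB-435 cancer cells · Probe or stimulus – TRAIL at 30 ng/mL final · Measured by – ATPlite luminescence reporting cellular ATP content · Schedule – 4 h compound pretreatment, 24 h TRAIL, 37 °C · Doses – compound 1.25–5 µM final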
# [1] = compound plus TRAIL, at 1.25 µM
SMILES,cytotoxicity with TRAIL (at 5 µM),cytotoxicity (at 5 µM),cytotoxicity with TRAIL [1],"cytotoxicity with TRAIL (compound plus TRAIL, at 2.5 µM)"
CSc1nc(-c2ccccc2)nc(C(Cl)Cl)n1,82%,0%,44%,58%
CCSc1nc(-c2ccccc2)nc(C(Cl)Cl)n1,73%,0%,28%,45%
CSc1nc(-c2ccc(C)cc2)nc(C(Cl)Cl)n1,71%,0%,43%,60%
